In ChEMBL document CHEMBL1629622, “Isolation of VanB-type Enterococcus faecalis strains from nosocomial infections: first report of the isolation and identification of the pheromone-responsive plasmids pMG2200, Encoding VanB-type vancomycin resistance and a Bac41-type bacteriocin, and pMG2201, encoding erythromycin resistance and …” (2009):
≈ marks a conversion by molar mass, not a printed value.

Experiments:
Format in all cases: functional
Enterococcus faecalis [1] = experiment: Antimicrobial activity against Enterococcus faecalis NKH18 harboring pMG2200-like and pMG2201-like plasmids after 24 hrs by agar dilution method
Method in brief: (§1)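 Agar dilution MICs on clinical E. faecalis isolates. Overnight Mueller-Hinton broth culture diluted 100-fold; ~5 × 10^5 cells inoculated onto Mueller-Hinton medium holding a concentration series of each drug. Incubated at 37°C and read at 24 h. Testing and interpretation follow CLSI (NCCLS) standards, with E. faecium ATCC 9790 as control strain.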

Enterococcus faecalis [2] = experiment: Antimicrobial activity against Enterococcus faecalis NKH17 harboring pMG2200-like plasmid after 24 hrs by agar dilution method; method in brief: as §1
Enterococcus faecalis [3] = experiment: Antimicrobial activity against Enterococcus faecalis NKH13 harboring pMG2200-like and pMG2201-like plasmids after 24 hrs by agar dilution method; method in brief: as §1
Enterococcus faecalis [4] = experiment: Antimicrobial activity against Enterococcus faecalis NKH6 harboring pMG2200-like and pMG2201-like plasmids after 24 hrs by agar dilution method; method in brief: as §1
Enterococcus faecalis [5] = experiment: Antimicrobial activity against Enterococcus faecalis NKH12 harboring pMG2200-like and pMG2201-like plasmids after 24 hrs by agar dilution method; method in brief: as §1
Enterococcus faecalis [6] = experiment: Antimicrobial activity against Enterococcus faecalis NKH10 harboring pMG2200-like and pMG2201-like plasmids after 24 hrs by agar dilution method; method in brief: as §1
Enterococcus faecalis [7] = experiment: Antimicrobial activity against Enterococcus faecalis NKH4 harboring pMG2200-like and pMG2201-like plasmids after 24 hrs by agar dilution method; method in brief: as §1
Enterococcus faecalis [8] = experiment: Antimicrobial activity against Enterococcus faecalis NKH8 harboring pMG2200-like and pMG2201-like plasmids after 24 hrs by agar dilution method; method in brief: as §1
Enterococcus faecalis [9] = experiment: Antimicrobial activity against Enterococcus faecalis NKH2 harboring pMG2200-like and pMG2201-like plasmids after 24 hrs by agar dilution method; method in brief: as §1
Enterococcus faecalis [10] = experiment: Antimicrobial activity against Enterococcus faecalis NKH3 harboring pMG2200-like and pMG2201-like plasmids after 24 hrs by agar dilution method; method in brief: as §1
Enterococcus faecalis [11] = experiment: Antimicrobial activity against Enterococcus faecalis NKH11 harboring pMG2200-like plasmid after 24 hrs by agar dilution method; method in brief: as §1
Enterococcus faecalis [12] = experiment: Antimicrobial activity against Enterococcus faecalis NKH1 harboring pMG2200-like plasmid after 24 hrs by agar dilution method; method in brief: as §1
Enterococcus faecalis [13] = experiment: Antimicrobial activity against Enterococcus faecalis NKH15 harboring pMG2200-like and pMG2201-like plasmids after 24 hrs by agar dilution method; method in brief: as §1
Enterococcus faecalis [14] = experiment: Antimicrobial activity against Enterococcus faecalis NKH9 harboring pMG2200-like and pMG2201-like plasmids after 24 hrs by agar dilution method; method in brief: as §1
Enterococcus faecalis [15] = experiment: Antimicrobial activity against Enterococcus faecalis NKH14 harboring pMG2200-like and pMG2201-like plasmids after 24 hrs by agar dilution method; method in brief: as §1
Enterococcus faecalis [16] = experiment: Antimicrobial activity against Enterococcus faecalis NKH16 harboring pMG2200-like plasmid after 24 hrs by agar dilution method; method in brief: as §1
Enterococcus faecalis [17] = experiment: Antimicrobial activity against Enterococcus faecalis NKH7 harboring pMG2200-like plasmid after 24 hrs by agar dilution method; method in brief: as §1
Enterococcus faecalis [18] = experiment: Antimicrobial activity against Enterococcus faecalis NKH5 harboring pMG2200-like plasmid after 24 hrs by agar dilution method; method in brief: as §1

Compound | MIC (Enterococcus faecalis [1]; NKH18, 24 h) [µg/mL] | MIC (Enterococcus faecalis [2]; NKH17, 24 h) [µg/mL] | MIC (Enterococcus faecalis [3]; NKH13, 24 h) [µg/mL] | MIC (Enterococcus faecalis [4]; NKH6, 24 h) [µg/mL] | MIC (Enterococcus faecalis [5]; NKH12, 24 h) [µg/mL] | MIC (Enterococcus faecalis [6]; NKH10, 24 h) [µg/mL] | MIC (Enterococcus faecalis [7]; NKH4, 24 h) [µg/mL] | MIC (Enterococcus faecalis [8]; NKH8, 24 h) [µg/mL] | MIC (Enterococcus faecalis [9]; NKH2, 24 h) [µg/mL] | MIC (Enterococcus faecalis [10]; NKH3, 24 h) [µg/mL] | MIC (Enterococcus faecalis [11]; NKH11, 24 h) [µg/mL] | MIC (Enterococcus faecalis [12]; NKH1, 24 h) [µg/mL] | MIC (Enterococcus faecalis [13]; NKH15, 24 h) [µg/mL] | MIC (Enterococcus faecalis [14]; NKH9, 24 h) [µg/mL] | MIC (Enterococcus faecalis [15]; NKH14, 24 h) [µg/mL] | MIC (Enterococcus faecalis [16]; NKH16, 24 h) [µg/mL] | MIC (Enterococcus faecalis [17]; NKH7, 24 h) [µg/mL] | MIC (Enterococcus faecalis [18]; NKH5, 24 h) [µg/mL] | further results
O=C(O)c1cn(C2CC2)c2cc(N3CCNCC3)c(F)cc2c1=O [CIPROFLOXACIN] | 64 (≈ 193 µM) | 64 (≈ 193 µM) | 64 (≈ 193 µM) | 64 (≈ 193 µM) | 64 (≈ 193 µM) | 64 (≈ 193 µM) | 64 (≈ 193 µM) | 64 (≈ 193 µM) | 64 (≈ 193 µM) | 64 (≈ 193 µM) | 64 (≈ 193 µM) | 64 (≈ 193 µM) | 64 (≈ 193 µM) | 64 (≈ 193 µM) | 64 (≈ 193 µM) | 64 (≈ 193 µM) | 64 (≈ 193 µM) | 64 (≈ 193 µM) | 
CC[C@H]1OC(=O)[C@H](C)[C@@H](O[C@H]2C[C@@](C)(OC)[C@@H](O)[C@H](C)O2)[C@H](C)[C@@H](O[C@@H]2O[C@H](C)C[C@H](N(C)C)[C@H]2O)[C@](C)(O)C[C@@H](C)C(=O)[C@H](C)[C@@H](O)[C@]1(C)O [ERYTHROMYCIN] | > 1020 | 0.125 (≈ 0.17 µM) | > 1020 | > 1020 | > 1020 | > 1020 | > 1020 | > 1020 | > 1020 | > 1020 | 0.125 (≈ 0.17 µM) | 0.25 (≈ 0.341 µM) | > 1020 | > 1020 | > 1020 | 0.125 (≈ 0.17 µM) | 0.125 (≈ 0.17 µM) | 0.125 (≈ 0.17 µM) | 
NC[C@H]1O[C@H](O[C@H]2[C@H](O)[C@@H](O[C@H]3O[C@H](CO)[C@@H](O)[C@H](N)[C@H]3O)[C@H](N)C[C@@H]2N)[C@H](O)[C@@H](O)[C@@H]1O [KANAMYCIN] | > 1020 | > 1020 | > 1020 | > 1020 | > 1020 | > 1020 | > 1020 | > 1020 | > 1020 | > 1020 | > 1020 | > 1020 | > 1020 | > 1020 | > 1020 | > 1020 | > 1020 | > 1020 | 
CN[C@@H]1[C@H](O[C@H]2[C@H](O[C@H]3[C@H](O)[C@@H](O)[C@H](N=C(N)N)[C@@H](O)[C@@H]3N=C(N)N)O[C@@H](C)[C@]2(O)C=O)O[C@@H](CO)[C@H](O)[C@H]1O [STREPTOMYCIN] | 32 (≈ 55 µM) | 32 (≈ 55 µM) | 32 (≈ 55 µM) | 32 (≈ 55 µM) | 32 (≈ 55 µM) | 32 (≈ 55 µM) | 32 (≈ 55 µM) | 32 (≈ 55 µM) | 32 (≈ 55 µM) | 32 (≈ 55 µM) | 32 (≈ 55 µM) | 32 (≈ 55 µM) | 32 (≈ 55 µM) | 32 (≈ 55 µM) | 32 (≈ 55 µM) | 32 (≈ 55 µM) | 32 (≈ 55 µM) | 32 (≈ 55 µM) | 
CN(C)[C@@H]1C(O)=C(C(N)=O)C(=O)[C@@]2(O)C(O)=C3C(=O)c4c(O)cccc4[C@@](C)(O)[C@H]3C[C@@H]12 [TETRACYCLINE] | 32 (≈ 72 µM) | 32 (≈ 72 µM) | 64 (≈ 144 µM) | 64 (≈ 144 µM) | 64 (≈ 144 µM) | 64 (≈ 144 µM) | 32 (≈ 72 µM) | 64 (≈ 144 µM) | 64 (≈ 144 µM) | 32 (≈ 72 µM) | 64 (≈ 144 µM) | 64 (≈ 144 µM) | 32 (≈ 72 µM) | 64 (≈ 144 µM) | 64 (≈ 144 µM) | 32 (≈ 72 µM) | 64 (≈ 144 µM) | 64 (≈ 144 µM) | 
CN[C@H](CC(C)C)C(=O)N[C@H]1C(=O)N[C@@H](CC(N)=O)C(=O)N[C@H]2C(=O)N[C@H]3C(=O)N[C@H](C(=O)N[C@H](C(=O)O)c4cc(O)cc(O)c4-c4cc3ccc4O)[C@H](O)c3ccc(c(Cl)c3)Oc3cc2cc(c3O[C@@H]2O[C@H](CO)[C@@H](O)[C@H](O)[C@H]2O[C@H]2C[C@](C)(N)[C@H](O)[C@H](C)O2)Oc2ccc(cc2Cl)[C@H]1O [VANCOMYCIN] |  | 32 (≈ 22.1 µM) | 256 (≈ 177 µM) |  | 256 (≈ 177 µM) | 256 (≈ 177 µM) |  | 256 (≈ 177 µM) | 256 (≈ 177 µM) |  |  | 128 (≈ 88.3 µM) |  | 256 (≈ 177 µM) | 256 (≈ 177 µM) |  |  |  | 
GENTAMICIN |  |  |  |  |  |  |  |  |  |  |  |  |  |  |  |  |  |  | MIC (Enterococcus faecalis [1]): > 1020 µg/mL; MIC (Enterococcus faecalis [2]): > 1020 µg/mL; MIC (Enterococcus faecalis [3]): > 1020 µg/mL; MIC (Enterococcus faecalis [4]): > 1020 µg/mL; MIC (Enterococcus faecalis [5]): > 1020 µg/mL; MIC (Enterococcus faecalis [6]): > 1020 µg/mL; MIC (Enterococcus faecalis [7]): > 1020 µg/mL; MIC (Enterococcus faecalis [8]): > 1020 µg/mL; MIC (Enterococcus faecalis [9]): > 1020 µg/mL; MIC (Enterococcus faecalis [10]): > 1020 µg/mL; MIC (Enterococcus faecalis [11]): > 1020 µg/mL; MIC (Enterococcus faecalis [12]): > 1020 µg/mL; MIC (Enterococcus faecalis [13]): > 1020 µg/mL; MIC (Enterococcus faecalis [14]): 1020 µg/mL; MIC (Enterococcus faecalis [15]): > 1020 µg/mL; MIC (Enterococcus faecalis [16]): > 1020 µg/mL; MIC (Enterococcus faecalis [17]): > 1020 µg/mL; MIC (Enterococcus faecalis [18]): > 1020 µg/mL
